Experimental data from ChEMBL document CHEMBL1123394, “Systematic synthesis and biological evaluation of alpha- and beta-D-xylofuranosyl nucleosides of the five naturally occurring bases in nucleic acids and related analogues” (J Med Chem, 1986).
Converted amounts (≈) assume the structure as drawn.

Columns and labels:
Mus musculus [1] = assay: Toxicity of compound against mice was determined at a concentration of 750 mg/kg; format: organism-based; set-up: dose 750 mg/kg; settings: in vivo
Summary of the method: (§1)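 Swiss mice (20-24 g) received a single intraperitoneal dose of 100-2,000 mg/kg. Compound was suspended in distilled water containing 0.2 g Tween 80 and 0.2 g (carboxymethyl)cellulose per 100 mL. Mice were followed for 14 days for acute toxicity.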

Mus musculus [2] = assay: Toxicity of compound against mice was determined at a concentration of 250 mg/kg; format: organism-based; set-up: dose 250 mg/kg; settings: in vivo; summary of the method: as §1
Mus musculus [3] = assay: Toxicity of compound against mice was determined at a concentration of 1200 mg/kg; format: organism-based; set-up: dose 1200 mg/kg; settings: in vivo; summary of the method: as §1
Mus musculus [4] = assay: Toxicity of compound against mice was determined at a concentration of 100 mg/kg; format: organism-based; set-up: dose 100 mg/kg; settings: in vivo; summary of the method: as §1
Mus musculus [5] = assay: Efficacy expressed as number of surviving mice infected with herpetic encephalitis at dose of 0 mg/kg; format: functional
Mus musculus [6] = assay: Toxicity of compound against mice was determined at a concentration of 2000 mg/kg; format: organism-based; set-up: dose 2000 mg/kg; settings: in vivo; summary of the method: as §1
Vero [7] = assay: Concentration required for microscopically detectable alteration of the normal cell morphology in Vero B cells.; format: functional; settings: Chlorocebus sabaeus
Summary of the method: (§2)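 Host-cell morphology inspected microscopically for detectable alteration, with compounds in growth medium at up to 200 or 400 μg/mL.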

WI-38 [8] = assay: Antiviral activity was measured against Rhino virus-9 in human diploid (WI-38) cells.; format: functional
Summary of the method: (§3)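 Inhibition of virus-induced cytopathogenicity scored in cell culture monolayers. Test compounds dissolved in growth medium at 100, 10, or 1 μg/mL or less.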

Vero [9] = assay: Antiviral activity was measured against Parainfluenza virus-3 in african green monkey kidney (Vero B) cells.; format: functional; settings: Chlorocebus sabaeus; summary of the method: as §3
[10] = Antiviral activity was measured against vaccinia virus in rabbit kidney cells.; format: functional; settings: Oryctolagus cuniculus
Summary of the method: (§4)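 Inhibition of virus-induced cytopathogenicity in cell culture. Compounds were dissolved in growth medium at 100, 10 or 1 μg/mL or less.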

HeLa [11] = assay: Antiviral activity was measured against Coxsackie virus B4 in HeLa cells.; format: functional; settings: Homo sapiens; summary of the method: as §4
WI-38 [12] = assay: Antiviral activity was measured against Rhino virus-1A in human diploid (WI-38) cells.; format: functional; summary of the method: as §3
Vero [13] = assay: Antiviral activity was measured against Coxsackie virus B4 in african green monkey kidney (Vero B) cells.; format: functional; settings: Chlorocebus sabaeus; summary of the method: as §3
Vero [14] = assay: Antiviral activity was measured against Sindbis virus in african green monkey kidney (Vero B) cells.; format: functional; settings: Chlorocebus sabaeus; summary of the method: as §3
[15] = Antiviral activity was measured against vesicular stomatitis virus in rabbit kidney cells.; format: functional; settings: Oryctolagus cuniculus; summary of the method: as §4
HeLa [16] = assay: Antiviral activity was measured against vesicular stomatitis virus in HeLa cells.; format: functional; settings: Homo sapiens; summary of the method: as §4
Vero [17] = assay: Antiviral activity was measured against forest virus in african green monkey kidney (Vero B) cells.; format: functional; settings: Chlorocebus sabaeus; summary of the method: as §3
[18] = Concentration required for microscopically detectable alteration of the normal cell morphology in PRK cells.; format: functional; settings: Oryctolagus cuniculus; summary of the method: as §2
HeLa [19] = assay: Concentration required for microscopically detectable alteration of the normal cell morphology in HeLa cells.; format: functional; settings: Homo sapiens; summary of the method: as §2
[20] = Antiviral activity was measured against Herpes simplex virus (HSV-2 G) in rabbit kidney cells.; format: functional; settings: Oryctolagus cuniculus; summary of the method: as §3
Vero [21] = assay: Antiviral activity was measured against Reo virus-1 in african green monkey kidney (Vero B) cells.; format: functional; settings: Chlorocebus sabaeus; summary of the method: as §3
[22] = Antiviral activity was measured against Herpes simplex virus (HSV-1 KOS) in rabbit kidney cells.; format: functional; settings: Oryctolagus cuniculus; summary of the method: as §4
WI-38 [23] = assay: Concentration required for microscopically detectable alteration of the normal cell morphology in Wi-38 cells.; format: functional; settings: Homo sapiens; summary of the method: as §2
[24] = Antiviral activity was measured against Vaccinia virus in rabbit kidney cells.; format: functional; settings: Oryctolagus cuniculus; summary of the method: as §4
Mus musculus [25] = species on record: Mus musculus; assay: Efficacy expressed as number of surviving mice infected with herpetic encephalitis at dose of 75 mg.kg; format: functional
Summary of the method: (§5)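 Young mice (10 g) were inoculated intracerebrally with 0.03 mL of herpes simplex virus suspension containing ca. 4 CCID50. Compound was given at 75 or 150 mg/kg per day as two daily intraperitoneal injections for 4 days. Read-out was the number of surviving mice.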

[26] = Number of living cells on the proliferation of mouse myeloma cells SP2 was measured at concentration 100 ug/mL at 48 hr.; format: functional
Summary of the method: (§6)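 Mouse myeloma SP2 cells seeded at 123 × 10^3 cells and exposed to compound at 1, 10 or 100 μg/mL in growth medium. Living cells counted at 0, 48 and 96 h alongside untreated controls.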

[27] = Dose required to reduce primary rabbit kidney cell growth; format: functional; settings: Oryctolagus cuniculus, read-out: ID50 (the source's name)
Summary of the method: (§7)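 Primary rabbit kidney cells with compounds in growth medium at 100, 10, or 1 μg/mL or less. Cell number and incorporation of [3H-methyl]dThd (DNA), [3H-5]Urd (RNA) or [3H2-4,5]leucine (protein) measured. ID50 taken as the dose giving 50% reduction in cell number or in DNA, RNA or protein synthesis.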

[28] = Antiviral activity was measured against Vesicular stomatitis virus in rabbit kidney cells.; format: functional; settings: Oryctolagus cuniculus; summary of the method: as §4
Mus musculus [29] = assay: Efficacy expressed as number of surviving mice infected with herpetic encephalitis at dose of 150 mg/kg; format: functional; summary of the method: as §5
[30] = Concentration required to reduce DNA synthesis in primary rabbit kidney cells using [3H-Methyl]-dThd incorporation; format: functional; settings: Oryctolagus cuniculus, read-out: ID50 (the source's name); summary of the method: as §7
[31] = Concentration required to reduce RNA synthesis in primary rabbit kidney cells using [3H-5]-Urd incorporation; format: functional; settings: Oryctolagus cuniculus, read-out: ID50 (the source's name); summary of the method: as §7
[32] = Number of living cells on the proliferation of mouse myeloma cells SP2 was measured at concentration 100 ug/mL at 96 h.; format: functional; summary of the method: as §6
[33] = Concentration required to reduce protein synthesis in primary rabbit kidney cells usingi [3H2-4,5]leucine incorporation; format: functional; settings: Oryctolagus cuniculus, read-out: ID50 (the source's name); summary of the method: as §7
[34] = dose required to reduce primary rabbit kidney cell growth; format: functional; settings: Oryctolagus cuniculus, read-out: ID50 (the source's name); summary of the method: as §7

Row | Structure (SMILES) | No. of dead mice (Mus musculus [1]) | No. of dead mice (Mus musculus [2]) | No. of dead mice (Mus musculus [3]) | No. of dead mice (Mus musculus [4]) | Efficacy (Mus musculus [5]) | No. of dead mice (Mus musculus [6]) | MCC (Vero [7]) | MCC (WI-38 [8]) | MCC (Vero [9]) | MCC (HeLa [11]) | MCC (WI-38 [12]) | MCC (Vero [13]) | MCC (Vero [14]) | MCC (Vero [17]) | MCC [18] | MCC (HeLa [19]) | MCC [20] | MCC (Vero [21]) | MCC [22] | MCC (WI-38 [23]) | also measured
1 | Nc1nc2c(ncn2COCCO)c(=O)[nH]1 [ACYCLOVIR] | 1 | 0 | 7 | 0 | 0 mg/kg | 7 | – | – | – | – | – | – | – | – | – | – | – | – | – | – | –
2 | Nc1ncnc2c1ncn2C[C@H](O)CO [(S)-DHPA] | – | – | – | – | – | – | > 400 µg/mL | > 400 µg/mL | > 400 µg/mL | > 400 µg/mL | 150 µg/mL | 100 µg/mL | > 400 µg/mL | > 400 µg/mL | > 400 µg/mL | > 400 µg/mL | > 400 µg/mL | 100 µg/mL | > 400 µg/mL | > 400 µg/mL | MCC [10]: 20 µg/mL; MCC [15]: 20 µg/mL; MCC (HeLa [16]): 70 µg/mL
3 | Nc1nc(S)c2ncn(C3O[C@H](CO)[C@H](O)[C@H]3O)c2n1 (stereo partly drawn) | – | – | – | – | – | – | ≥ 200 µg/mL | > 200 µg/mL | > 200 µg/mL | > 200 µg/mL | > 200 µg/mL | > 200 µg/mL | > 200 µg/mL | > 200 µg/mL | > 400 µg/mL | ≥ 200 µg/mL | > 400 µg/mL | > 200 µg/mL | > 400 µg/mL | ≥ 400 µg/mL | –
4 | Nc1ccn([C@@H]2O[C@H](CO)[C@H](O)[C@H]2O)c(=O)n1 | 0 | 0 | 0 | 0 | 0 mg/kg | 1 | > 200 µg/mL | > 400 µg/mL | > 100 µg/mL | > 100 µg/mL | > 400 µg/mL | > 100 µg/mL | > 40 µg/mL | > 200 µg/mL | > 200 µg/mL | 200 µg/mL | 20 µg/mL | > 100 µg/mL | 20 µg/mL | 400 µg/mL | MCC [24]: 20 µg/mL; Efficacy (Mus musculus [25]): 1 mg/kg; No. of living cells [26]: 0.056; IC50 [27]: 72 µg/mL (≈ 296 µM); MCC [28]: > 100 µg/mL; Efficacy (Mus musculus [29]): 2 mg/kg; IC50 [30]: 84 µg/mL (≈ 345 µM); IC50 [31]: 60 µg/mL (≈ 247 µM); No. of living cells [32]: 0
5 | Nc1ncnc2c1ncn2[C@@H]1O[C@H](CO)[C@@H](O)[C@@H]1O [VIDARABINE] | 0 | 0 | 0 | 0 | 0 mg/kg | 0 | ≥ 200 µg/mL | > 100 µg/mL | 150 µg/mL | > 100 µg/mL | > 100 µg/mL | > 100 µg/mL | > 100 µg/mL | > 100 µg/mL | ≥ 200 µg/mL | ≥ 200 µg/mL | 10 µg/mL | 150 µg/mL | 20 µg/mL | ≥ 100 µg/mL | MCC [24]: 2 µg/mL; IC50 [33]: > 200 µg/mL; Efficacy (Mus musculus [25]): 0 mg/kg; MCC [28]: 70 µg/mL; Efficacy (Mus musculus [29]): 0 mg/kg; MCC (HeLa [16]): 150 µg/mL; IC50 [30]: 31 µg/mL (≈ 116 µM); IC50 [31]: 15 µg/mL (≈ 56.1 µM); IC50 [34]: 27 µg/mL (≈ 101 µM)
6 | Cc1cn([C@@H]2O[C@H](CO)[C@@H](O)[C@H]2O)c(=O)[nH]c1=O | – | – | – | – | – | – | > 400 µg/mL | > 400 µg/mL | > 400 µg/mL | > 400 µg/mL | > 400 µg/mL | > 400 µg/mL | > 400 µg/mL | > 400 µg/mL | > 400 µg/mL | > 400 µg/mL | > 400 µg/mL | > 400 µg/mL | > 400 µg/mL | > 400 µg/mL | –
7 | Nc1nc(O)c2c(n1)[nH]c[n+]2C1O[C@H](CO)[C@H](O)[C@H]1O (stereo partly drawn) | – | – | – | – | – | – | 400 µg/mL | > 200 µg/mL | > 200 µg/mL | > 400 µg/mL | > 200 µg/mL | > 200 µg/mL | > 200 µg/mL | > 200 µg/mL | > 400 µg/mL | > 400 µg/mL | > 400 µg/mL | > 200 µg/mL | > 400 µg/mL | > 400 µg/mL | –
